The source of these data is ChEMBL document CHEMBL5696442, “Discovery of type II inhibitors of TGFβ-activated kinase 1 (TAK1) and mitogen-activated protein kinase kinase kinase kinase 2 (MAP4K2)” (J Med Chem, 2015).

The target in experiment [1] is Receptor tyrosine-protein kinase erbB-3 (Homo sapiens) (UniProt P21860). Description: Inhibition of ERBB3 (unknown origin) at 1 uM by Ambit Kinomescan binding assay relative to control.
Experiment [2] has as its target T1, Atrial natriuretic peptide receptor 2 (Homo sapiens) (UniProt P20594).
T1 sequence (whole entry): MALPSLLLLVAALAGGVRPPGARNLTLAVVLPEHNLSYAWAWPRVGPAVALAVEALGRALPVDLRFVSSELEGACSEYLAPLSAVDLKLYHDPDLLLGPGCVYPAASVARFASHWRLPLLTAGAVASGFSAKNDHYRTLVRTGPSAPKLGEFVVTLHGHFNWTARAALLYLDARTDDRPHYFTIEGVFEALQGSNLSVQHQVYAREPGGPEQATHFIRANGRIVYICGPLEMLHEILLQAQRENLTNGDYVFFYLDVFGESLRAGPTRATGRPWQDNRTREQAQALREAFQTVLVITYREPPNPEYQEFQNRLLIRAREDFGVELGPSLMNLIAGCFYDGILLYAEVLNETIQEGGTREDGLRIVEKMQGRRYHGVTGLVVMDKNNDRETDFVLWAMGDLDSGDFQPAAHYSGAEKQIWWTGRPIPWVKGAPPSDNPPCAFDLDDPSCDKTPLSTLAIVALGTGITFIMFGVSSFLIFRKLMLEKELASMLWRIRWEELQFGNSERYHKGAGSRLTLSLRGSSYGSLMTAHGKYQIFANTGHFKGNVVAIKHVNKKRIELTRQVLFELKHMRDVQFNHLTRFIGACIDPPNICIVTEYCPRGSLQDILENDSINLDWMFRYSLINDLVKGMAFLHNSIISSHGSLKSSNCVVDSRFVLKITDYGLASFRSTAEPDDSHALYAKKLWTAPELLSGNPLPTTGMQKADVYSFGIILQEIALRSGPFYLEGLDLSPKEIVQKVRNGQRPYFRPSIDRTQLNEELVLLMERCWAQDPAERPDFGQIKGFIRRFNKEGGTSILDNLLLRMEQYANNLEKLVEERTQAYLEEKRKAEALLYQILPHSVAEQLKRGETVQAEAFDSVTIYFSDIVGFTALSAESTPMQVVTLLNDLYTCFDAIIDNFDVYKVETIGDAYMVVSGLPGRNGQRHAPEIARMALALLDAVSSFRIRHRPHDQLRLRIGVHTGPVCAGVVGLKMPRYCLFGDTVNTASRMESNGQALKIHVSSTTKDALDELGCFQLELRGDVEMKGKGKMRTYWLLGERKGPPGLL
Description: Inhibition of ANPb Lys2 labeling site in human A-375 cells at 5 uM by KiNativ Profiling analysis relative to control. It is filed as cell-based.

Experiment [3] deals with 5'-AMP-activated protein kinase catalytic subunit alpha-1 (Homo sapiens) (UniProt Q13131). Briefly: Inhibition of AMPKa1 Lys2 labeling site in human A-375 cells at 0.5 uM by KiNativ Profiling analysis relative to control. Format: cell-based. In short, it runs like this: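 Intact A375 melanoma cells were treated with compound at 5 or 0.5 μM, then lysed. Lysate kinases were labeled with a lysine-reactive ATP or ADP-biotin probe (KiNativ). Inhibition is read as protection of each kinase labeling site from probe labeling.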

The target of experiment [4] is Ribosomal protein S6 kinase alpha-2 (Homo sapiens) (UniProt Q15349). Description: Inhibition of N-terminal RSK3 kinase domain 1 (unknown origin) at 1 uM by Ambit Kinomescan binding assay relative to control. In short, it runs like this: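 In vitro ATP-site competition binding assay against a panel of over 420 kinases (KinomeScan), with compound tested at 10 or 1 μM.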

In experiment [5] the target is Mitogen-activated protein kinase 14 (Homo sapiens, UniProt Q16539). Briefly: Inhibition of p38 alpha Lys2 labeling site in human A-375 cells at 0.5 uM by KiNativ Profiling analysis relative to control. It is filed as cell-based.
Experiment [6] deals with Homeodomain-interacting protein kinase 3 (Homo sapiens) (UniProt Q9H422). Description: Inhibition of HIPK3 (unknown origin) at 1 uM by Ambit Kinomescan binding assay relative to control; values are per cent of control.
Experiment [7] deals with Phosphatidylinositol 4-phosphate 5-kinase type-1 alpha (Homo sapiens) (UniProt Q99755). Briefly: Inhibition of PIP5K1A (unknown origin) at 10 uM by Ambit Kinomescan binding assay.
In experiment [8] the target is T2, Serine/threonine-protein kinase tousled-like 1 (Homo sapiens) (UniProt Q9UKI8).
T2 sequence (whole entry): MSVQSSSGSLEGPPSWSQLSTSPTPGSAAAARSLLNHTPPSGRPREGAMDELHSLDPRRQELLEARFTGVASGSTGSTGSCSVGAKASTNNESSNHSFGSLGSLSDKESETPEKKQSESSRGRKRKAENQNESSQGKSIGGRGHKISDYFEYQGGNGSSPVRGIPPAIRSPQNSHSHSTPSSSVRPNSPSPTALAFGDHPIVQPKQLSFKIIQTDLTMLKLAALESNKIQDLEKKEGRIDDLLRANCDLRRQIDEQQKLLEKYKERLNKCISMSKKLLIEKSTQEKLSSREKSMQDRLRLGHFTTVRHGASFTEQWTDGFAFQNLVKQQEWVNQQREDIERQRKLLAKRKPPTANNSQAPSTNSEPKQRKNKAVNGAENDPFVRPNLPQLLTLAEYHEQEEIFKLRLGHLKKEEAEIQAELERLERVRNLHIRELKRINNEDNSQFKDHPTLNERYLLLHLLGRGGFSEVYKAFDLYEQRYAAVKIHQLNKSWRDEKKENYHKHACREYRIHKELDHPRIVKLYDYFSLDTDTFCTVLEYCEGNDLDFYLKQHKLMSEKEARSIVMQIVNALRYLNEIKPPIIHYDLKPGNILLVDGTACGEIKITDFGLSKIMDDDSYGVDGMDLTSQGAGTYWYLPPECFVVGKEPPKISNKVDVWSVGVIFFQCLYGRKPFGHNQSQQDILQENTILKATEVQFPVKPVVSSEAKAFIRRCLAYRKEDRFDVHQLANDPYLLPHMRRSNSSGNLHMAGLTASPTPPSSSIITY
Description: Inhibition of TLK1 (unknown origin) at 10 uM by Ambit Kinomescan binding assay.

Experiment [9] deals with Mitogen-activated protein kinase kinase kinase 10 (Homo sapiens) (UniProt Q02779). Briefly: Inhibition of MLK2 (unknown origin) at 10 uM by Ambit Kinomescan binding assay.
In experiment [10] the target is Serine/threonine-protein kinase BRSK2 (Homo sapiens) (UniProt Q8IWQ3). Description: Inhibition of BRSK2 (unknown origin) at 10 uM by Ambit Kinomescan binding assay.
Experiment [11] has as its target Serine/threonine-protein kinase 38 (Homo sapiens) (UniProt Q15208). Description: Inhibition of NDR1 Lys1 labeling site in human Huh-7 cells at 1 uM by KiNativ Profiling analysis relative to control. Format: cell-based.
Experiment [12] is described as follows: Inhibition of CASK Lys1 labeling site in human Huh-7 cells at 1 uM by KiNativ Profiling analysis relative to control.
The target in experiment [13] is Serine/threonine-protein kinase 24 (Homo sapiens) (UniProt Q9Y6E0). Briefly: Inhibition of MST3 Lys2 labeling site harbouring IHRDIKAANVLLSEHGEVK in human Huh-7 cells at 1 uM by KiNativ Profiling analysis relative to control. It is filed as cell-based.

Active and inactive are the calls of the source. The rule behind the calls is not given here.

Chain of 5'-AMP-activated protein kinase catalytic subunit alpha-1 (Homo sapiens) (Q13131 whole entry, looked up): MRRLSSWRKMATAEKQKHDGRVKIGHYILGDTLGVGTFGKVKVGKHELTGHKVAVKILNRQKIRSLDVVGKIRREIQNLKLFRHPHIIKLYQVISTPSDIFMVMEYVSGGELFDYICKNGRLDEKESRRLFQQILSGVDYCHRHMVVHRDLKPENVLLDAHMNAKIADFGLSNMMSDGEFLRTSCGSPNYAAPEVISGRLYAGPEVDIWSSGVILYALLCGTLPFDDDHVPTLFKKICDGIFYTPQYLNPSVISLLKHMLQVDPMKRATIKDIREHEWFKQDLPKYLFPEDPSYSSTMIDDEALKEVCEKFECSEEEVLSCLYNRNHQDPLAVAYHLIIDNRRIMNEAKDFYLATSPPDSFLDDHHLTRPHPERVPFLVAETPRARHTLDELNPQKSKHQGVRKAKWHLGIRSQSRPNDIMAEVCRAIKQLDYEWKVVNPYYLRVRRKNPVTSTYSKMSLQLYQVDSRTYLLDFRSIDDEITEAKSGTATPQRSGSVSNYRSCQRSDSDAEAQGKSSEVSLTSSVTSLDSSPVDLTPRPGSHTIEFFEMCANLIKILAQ
Chain of Mitogen-activated protein kinase 14 (Q16539 whole entry): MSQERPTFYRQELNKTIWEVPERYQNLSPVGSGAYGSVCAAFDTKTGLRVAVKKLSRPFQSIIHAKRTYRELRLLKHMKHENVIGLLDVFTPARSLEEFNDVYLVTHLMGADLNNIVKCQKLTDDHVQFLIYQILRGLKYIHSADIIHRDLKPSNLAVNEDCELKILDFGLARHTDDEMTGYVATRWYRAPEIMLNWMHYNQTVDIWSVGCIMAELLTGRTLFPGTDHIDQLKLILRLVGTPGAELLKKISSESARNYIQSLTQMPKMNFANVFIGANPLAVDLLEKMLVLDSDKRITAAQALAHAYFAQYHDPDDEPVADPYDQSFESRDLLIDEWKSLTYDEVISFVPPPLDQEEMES
Chain of Receptor tyrosine-protein kinase erbB-3 (Homo sapiens) (P21860 whole entry): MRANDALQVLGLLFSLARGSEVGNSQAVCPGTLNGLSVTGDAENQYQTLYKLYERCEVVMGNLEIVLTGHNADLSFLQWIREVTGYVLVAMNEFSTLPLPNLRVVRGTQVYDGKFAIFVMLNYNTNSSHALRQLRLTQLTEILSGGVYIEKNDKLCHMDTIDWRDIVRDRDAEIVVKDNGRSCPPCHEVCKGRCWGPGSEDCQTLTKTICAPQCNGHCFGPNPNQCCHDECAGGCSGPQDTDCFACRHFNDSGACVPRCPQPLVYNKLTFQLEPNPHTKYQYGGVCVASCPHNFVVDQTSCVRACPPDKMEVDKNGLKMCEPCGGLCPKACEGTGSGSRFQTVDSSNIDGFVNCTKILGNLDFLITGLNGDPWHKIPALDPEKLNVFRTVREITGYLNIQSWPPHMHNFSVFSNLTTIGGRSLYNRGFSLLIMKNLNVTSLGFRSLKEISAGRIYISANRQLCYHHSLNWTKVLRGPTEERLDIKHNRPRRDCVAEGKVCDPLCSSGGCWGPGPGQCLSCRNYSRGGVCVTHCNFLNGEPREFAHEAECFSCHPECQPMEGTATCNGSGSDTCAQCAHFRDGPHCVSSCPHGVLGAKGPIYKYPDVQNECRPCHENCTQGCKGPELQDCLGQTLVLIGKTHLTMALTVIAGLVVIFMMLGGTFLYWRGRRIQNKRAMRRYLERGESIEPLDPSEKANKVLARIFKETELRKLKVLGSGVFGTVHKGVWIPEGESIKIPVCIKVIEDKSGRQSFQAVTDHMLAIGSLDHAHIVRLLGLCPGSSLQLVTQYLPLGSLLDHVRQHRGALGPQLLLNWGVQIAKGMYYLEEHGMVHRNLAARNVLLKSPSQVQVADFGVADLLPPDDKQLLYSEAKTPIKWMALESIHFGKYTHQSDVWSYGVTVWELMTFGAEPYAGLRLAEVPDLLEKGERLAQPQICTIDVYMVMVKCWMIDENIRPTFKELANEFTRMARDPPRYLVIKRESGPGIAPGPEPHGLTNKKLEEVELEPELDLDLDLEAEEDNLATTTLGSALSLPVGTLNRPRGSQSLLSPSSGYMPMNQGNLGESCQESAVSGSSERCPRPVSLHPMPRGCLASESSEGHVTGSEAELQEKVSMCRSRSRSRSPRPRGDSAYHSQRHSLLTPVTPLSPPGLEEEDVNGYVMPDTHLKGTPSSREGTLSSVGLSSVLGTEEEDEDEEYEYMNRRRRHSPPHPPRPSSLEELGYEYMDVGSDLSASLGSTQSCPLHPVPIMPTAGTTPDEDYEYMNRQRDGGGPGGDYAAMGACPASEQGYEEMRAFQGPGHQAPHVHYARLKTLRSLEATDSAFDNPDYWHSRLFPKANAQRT
Chain of Ribosomal protein S6 kinase alpha-2 (Homo sapiens) (Q15349 whole entry, the tested form may be a part): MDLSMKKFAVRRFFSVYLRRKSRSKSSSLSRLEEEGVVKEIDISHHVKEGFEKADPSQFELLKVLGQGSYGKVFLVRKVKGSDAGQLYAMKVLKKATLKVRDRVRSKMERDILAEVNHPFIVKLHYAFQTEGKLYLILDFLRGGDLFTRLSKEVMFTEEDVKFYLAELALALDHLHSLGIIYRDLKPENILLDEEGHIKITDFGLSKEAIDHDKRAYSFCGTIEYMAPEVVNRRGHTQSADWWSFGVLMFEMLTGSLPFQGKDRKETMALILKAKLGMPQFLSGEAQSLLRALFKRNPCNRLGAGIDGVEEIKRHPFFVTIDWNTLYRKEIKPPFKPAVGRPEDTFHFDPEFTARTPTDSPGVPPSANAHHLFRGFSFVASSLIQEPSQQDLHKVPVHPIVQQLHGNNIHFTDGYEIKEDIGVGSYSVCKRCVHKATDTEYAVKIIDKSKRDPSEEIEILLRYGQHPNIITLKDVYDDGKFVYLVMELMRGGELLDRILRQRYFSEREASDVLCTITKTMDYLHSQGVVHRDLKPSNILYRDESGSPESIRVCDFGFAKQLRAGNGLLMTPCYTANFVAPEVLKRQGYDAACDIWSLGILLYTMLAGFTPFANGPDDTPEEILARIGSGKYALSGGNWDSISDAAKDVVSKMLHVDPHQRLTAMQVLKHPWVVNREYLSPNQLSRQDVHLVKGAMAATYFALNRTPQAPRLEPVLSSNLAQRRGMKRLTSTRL
Chain of Serine/threonine-protein kinase 24 (Homo sapiens) (Q9Y6E0 whole entry, looked up): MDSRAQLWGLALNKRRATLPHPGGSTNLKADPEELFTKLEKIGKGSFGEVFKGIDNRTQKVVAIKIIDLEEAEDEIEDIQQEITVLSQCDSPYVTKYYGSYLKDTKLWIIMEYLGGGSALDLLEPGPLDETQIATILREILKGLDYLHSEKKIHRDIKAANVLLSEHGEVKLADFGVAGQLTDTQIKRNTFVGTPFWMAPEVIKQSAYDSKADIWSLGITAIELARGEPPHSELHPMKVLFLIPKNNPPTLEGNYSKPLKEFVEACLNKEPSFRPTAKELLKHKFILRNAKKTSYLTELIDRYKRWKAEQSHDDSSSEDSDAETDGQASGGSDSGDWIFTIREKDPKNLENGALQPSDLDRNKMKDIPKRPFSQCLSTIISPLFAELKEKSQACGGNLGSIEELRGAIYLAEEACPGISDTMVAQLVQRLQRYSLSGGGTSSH
Chain of Homeodomain-interacting protein kinase 3 (Homo sapiens) (Q9H422 whole entry, looked up): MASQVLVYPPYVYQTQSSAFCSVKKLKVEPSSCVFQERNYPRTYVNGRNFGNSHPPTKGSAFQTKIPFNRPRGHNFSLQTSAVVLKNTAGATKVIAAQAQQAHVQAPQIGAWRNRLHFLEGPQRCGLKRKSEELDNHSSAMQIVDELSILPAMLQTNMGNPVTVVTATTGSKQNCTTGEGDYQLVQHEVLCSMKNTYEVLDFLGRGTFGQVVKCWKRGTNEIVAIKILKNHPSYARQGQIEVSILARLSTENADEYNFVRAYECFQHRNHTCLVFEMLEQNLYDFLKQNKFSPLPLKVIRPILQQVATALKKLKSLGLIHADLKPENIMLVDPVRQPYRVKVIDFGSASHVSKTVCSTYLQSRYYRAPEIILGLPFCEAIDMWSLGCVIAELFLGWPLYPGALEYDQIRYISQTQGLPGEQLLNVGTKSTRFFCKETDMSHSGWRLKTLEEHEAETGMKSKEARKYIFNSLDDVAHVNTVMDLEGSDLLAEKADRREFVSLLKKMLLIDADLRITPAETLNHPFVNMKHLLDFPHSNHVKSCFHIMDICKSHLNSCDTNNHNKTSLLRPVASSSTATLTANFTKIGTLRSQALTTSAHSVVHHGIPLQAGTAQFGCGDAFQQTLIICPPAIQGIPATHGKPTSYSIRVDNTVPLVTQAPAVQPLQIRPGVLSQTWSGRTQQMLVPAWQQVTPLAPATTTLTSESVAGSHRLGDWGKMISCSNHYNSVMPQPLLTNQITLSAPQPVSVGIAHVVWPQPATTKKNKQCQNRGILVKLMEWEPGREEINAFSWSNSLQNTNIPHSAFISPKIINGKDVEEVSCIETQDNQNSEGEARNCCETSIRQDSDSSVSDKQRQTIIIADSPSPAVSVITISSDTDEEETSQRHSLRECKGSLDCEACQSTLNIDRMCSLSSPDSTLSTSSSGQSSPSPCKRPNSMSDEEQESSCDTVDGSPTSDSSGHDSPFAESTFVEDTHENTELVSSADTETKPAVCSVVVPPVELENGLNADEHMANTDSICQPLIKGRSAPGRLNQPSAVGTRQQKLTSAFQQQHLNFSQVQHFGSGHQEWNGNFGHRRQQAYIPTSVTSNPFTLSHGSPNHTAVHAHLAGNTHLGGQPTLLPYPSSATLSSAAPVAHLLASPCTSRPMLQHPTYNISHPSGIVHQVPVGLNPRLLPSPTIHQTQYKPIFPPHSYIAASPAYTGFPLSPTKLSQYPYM

On to `CCN1CCN(Cc2ccc(NC(=O)c3ccc(C)c(/C=C/c4cnc5[nH]ccc5c4OC)c3)cc2C(F)(F)F)CC1`, for which the inhibition in [1] is 100%; in experiment [2], -8.8%; in experiment [3], -8.2%; in experiment [4], 68%; in experiment [5], 59.5%. In experiment [6], this molecule returned a residual activity of 80%.
Turning to `CCN1CCN(Cc2ccc(NC(=O)c3ccc(C)c(Oc4ccnc5[nH]ccc45)c3)cc2C(F)(F)F)CC1`, the inhibition entry in experiment [7], in experiment [8], in [9] and in experiment [10] was “inactive” each time.
Consider `CNc1cc(Oc2cc(C(=O)Nc3cc(N4CCN(C)CC4)cc(C(F)(F)F)c3)ccc2C)ncn1`, for which the inhibition came out at 16.4% in experiment [11], 16% in [12] and 5% in [13].

In general, inhibition refers to the relative decrease from the control value, in per cent. The term residual activity denotes the share of the control activity or signal that is left under treatment. A higher residual activity goes with much activity left.
